Data taken from ChEMBL document CHEMBL4513216, “Probing the Open Global Health Chemical Diversity Library for Multistage-Active Starting Points for Next-Generation Antimalarials” (ACS Infect Dis, 2020).

Test: Toxicity liver stage against HepG2, at 10uM
Type: cell-based
Parameters: test concentration 10 uM, cell line HepG2-A16-CD81EGFP
Settings: human, HepG2-A16-CD81EGFP cells; read-out: INHIBITION
In short: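 Uninfected HepG2-A16-CD81EGFP cells, 3 × 10^3 per well, 1536-well, plated on prespotted compound at 10 μM final, parasite-free screening media added to match infected plates; puromycin 10 μM positive, DMSO 0.5% negative; run in parallel with 48 h PbLuc assay at 37 °C, 5% CO2; viability by CellTiter-Glo luminescence, normalized to controls.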

Row | Compound | cytotoxicity at 10 µM [%]
1 | COc1cccc(N2CCN(C(=O)c3noc4c3CCCC4)CC2)c1 | 11.7
2 | CN1CC=C(c2noc(CCC(=O)N3CCOCC3)n2)CC1 | -0.687
3 | CC(=O)N1N=C(Cc2ccccc2)OC1C(=O)NCC(=O)OC(C)(C)C (centres undefined) | 0.15
4 | COc1ccc(-c2nc(C#N)c(N(C)C)o2)cc1S(=O)(=O)N(C)C | -7.19
5 | Cc1nnsc1-c1nnc2sc(C(C)C)nn12 | -9.74
6 | COc1cc(N2C[C@H](C(=O)NC3CC3)[C@@H]3CCO[C@@H]3C2)ncn1 | -5.47
7 | Cn1cc(N2CCC3(CCN(C(=O)[C@H]4CCCO4)C3)C2=O)cn1 (some centres undefined) | 0.893
8 | COc1ncccc1C(=O)N1CC[C@H]2C[C@@H](c3nccs3)O[C@@H]2C1 | -0.123
9 | CSCCC(CO)NC(=O)c1ccc2[nH]/c(=N\S(C)(=O)=O)sc2c1 (centres undefined) | -6.96
10 | Cc1cccc(Cn2c(=O)[nH]c3csnc3c2=O)c1 | 3.46
11 | COc1ccc(N2CCC(C(=O)/N=c3/[nH]ccs3)CC2)nn1 | -13.6
12 | Cc1cccnc1NC(=O)CC1(Cn2cnnn2)CCCCC1 | -5.62
13 | COC(=O)C1=C(C)N=C2SCC(=O)N2C1c1cn(C)nc1C (centres undefined) | 8.9
14 | CC(=O)N1CCC1c1cc(N2CCNC(=O)C2)nc(C)n1 (centres undefined) | -1.62
15 | Cc1noc(C2(C)CCCN(C(=O)C(C)C)C2)n1 (centres undefined) | -3.97
16 | NC(=O)c1cnc(-c2ccccc2)nc1CCNC(=O)CN1CCCC1 | -1.25
17 | Cc1cc(-c2ccccc2C(=O)O)nc(C2CCCN2S(C)(=O)=O)n1 (centres undefined) | -3.67
18 | CCN1CCC(c2cncc(N(C)C)n2)CC1 | 5.12
19 | Cn1c(CN2CCCc3cc(F)cc(F)c32)cc(=O)n(C)c1=O | 17.3
20 | CN(C)c1ccc(C(=O)N2CCCCC2CC(N)=O)c(F)c1 (centres undefined) | 7.12
21 | CCN(CC)S(=O)(=O)NC1CCN(c2ccc(OC)cc2)CC1 | 3.38
22 | CC(NC(=O)NCC(C)(C)O)c1ccc(-c2ccncc2)cc1 (centres undefined) | 7.15

Row | Compound | cytotoxicity at 10 µM [%]
23 | CCN(CC1CCOC1)C(=O)Cn1nnn(-c2cccs2)c1=O (centres undefined) | -49.7
24 | CC(C)c1nnc(CN2CCCC2C(=O)OCc2ccccc2)o1 (centres undefined) | 2.78
25 | CCn1ccnc1CNCc1ccc(C)cc1OC(C)(C)C | 1.03
26 | COc1ccccc1CC1CCCN(CCN2CCOC2=O)C1 (centres undefined) | 6.93
27 | CC(CCc1ccccc1F)C(=O)NS(C)(=O)=O (centres undefined) | 3.12
28 | O=C(Nc1nncs1)N1CCC(CCc2ccc(O)cc2)CC1 | 6.81
29 | O=C(CCn1ccccc1=O)Nc1ccc(C(=O)O)cc1 | 4.74
30 | Cc1ccc(-c2noc(CN3CCC(c4ccn[nH]4)CC3)n2)cc1 | 12.6
31 | O=S(=O)(CCNCc1ccc(Cl)cc1)N1CCOCC1 | 4.68
32 | O=C(CNC(=O)c1c(F)cccc1Cl)Nc1ccc(F)cn1 | 8.46
33 | O=C(O)c1nnn(-c2cccc(C(F)(F)F)c2)c1C1CC1 | -2.02
34 | Cc1cccc(N(CCC(N)=O)C(=O)c2cnccn2)c1 | -1.74
35 | CCc1nc(C(=O)N2CCN(Cc3ccc(Cl)cc3)CC2)c[nH]1 | -6.85
36 | CSCCN(C)C(=O)C1(c2ccc(F)cc2F)CCOCC1 | 0.53
37 | CC(C)(C)OC(=O)NC1CCC(NC(=O)c2ccc[nH]2)CC1 (centres undefined) | -17.1
38 | CS(=O)(=O)Cc1ccc(CNc2ncc(C#N)cc2Cl)cc1 | 3.47
39 | CCc1sc(-c2nnc(CNCCn3cccn3)o2)cc1C | 5.05
40 | CN(Cc1ccco1)C(=O)CN1CCN(C)c2ccccc2C1 | -7.2
41 | CC1(C)CN(C(=O)c2ccc3nncn3c2)CCS1 | -4.5
42 | Cc1nc(O)ccc1C(=O)NCc1ncccc1F | 7.97
43 | CCCNC(c1cccnc1)c1ccc(F)cc1F (centres undefined) | -2
44 | CC(C)N(CCCNC(=O)C1CCOCC1)S(C)(=O)=O | 0.617

Row | Compound | cytotoxicity at 10 µM [%]
45 | COCCNC(=O)Cn1cc(NC(=O)c2cc(Cl)c(Cl)n2C)cn1 | -4.01
46 | O=C(c1cc(F)ccc1Br)N1CCN(C(=O)C2CC2)CC1 | 4.9
47 | CC(=O)c1ccc(S(=O)(=O)N2CCC(c3n[nH]c(C)n3)CC2)cc1 | -5.24
48 | CCS(=O)(=O)N1CCN(C(C)c2ncc(-c3ccccc3)o2)CC1 (centres undefined) | 3.44
49 | CCN(CC(=O)NC)S(=O)(=O)c1cnc2c(c1)c(C)nn2C | -1.56
50 | CCC(=O)Nc1ccc(F)c(S(=O)(=O)NC(C)(C)C)c1 | -1.74
51 | N#Cc1ccnc(N2CCN(CC(O)c3cccc(F)c3)CC2)c1 (centres undefined) | 3.15
52 | Cc1cccc(CN2CC[C@H]3OCC[C@@]3(C(=O)N3CCOCC3)C2)n1 | -1.49
53 | CC(C)c1nccc([C@@H]2C[C@@H]3CCN(Cc4ccco4)C[C@H]3O2)n1 | 1.1
54 | CC(C)c1cc(CN(C)C(=O)CN2CCC(C(N)=O)CC2)no1 | -0.0154
55 | CN(C)C1CCCN(C(=O)c2cccc(-c3ncc[nH]3)c2)CC1 (centres undefined) | 4.2
56 | Cc1nc(CC(=O)N2CCCC2c2nc(C(C)C)no2)cs1 (centres undefined) | 4.33
57 | CCCn1ccnc1CN1CC[C@@H](NC(=O)c2cccnc2)[C@H](O)C1 | -7.31
58 | Cc1cnc(C(=O)N2CCN(C(=O)CC(C)C)[C@@H]3CS(=O)(=O)C[C@@H]32)cn1 | -3.06
59 | O=C(CCn1cncn1)N1CCC2(CC1)[C@H](O)C[C@@H]2OCCO | -0.387
60 | Cc1ccc(-c2cnnc(N3CCCC3c3nccs3)n2)o1 (centres undefined) | 3.04
61 | Cc1noc(C)c1CN1CCCCC1CCc1ccc(O)cc1 (centres undefined) | -2.06
62 | COc1cc(F)c(C(=O)NCc2ccon2)c(F)c1 | 2.13
63 | CN1N=C(C(=O)N2CCCC(CCc3ccccc3)C2)CCC1=O (centres undefined) | -10.5
64 | CCN(Cc1cnn(C)c1)C[C@H]1CC[C@@H](Cc2ccc(C)nc2)O1 | 5.24
65 | CC(=O)N1CCc2[nH]cnc2C1C1=CCCN(CCn2cccc2)C1 (centres undefined) | 0.375
66 | CC(=O)c1cc(CN2CCCC23CCN(c2ccccn2)CC3)cs1 | -7.69

Row | Compound | cytotoxicity at 10 µM [%]
67 | CC(C)n1cc(CN(Cc2ccsc2)CC2CCCO2)cn1 (centres undefined) | -7.89
68 | Cc1ccc(Oc2ncccc2CNC(=O)C2COC(=O)N2)c(F)c1F (centres undefined) | 1.82
69 | Cc1cc(C)nc(NC(C)Cc2cnccn2)n1 (centres undefined) | 1.54
70 | COc1ccc(CC(=O)N2CCCC(Cn3cc(CN)nn3)C2)cc1 (centres undefined) | 7.22
71 | c1cc(CCNc2ncnc3c2CCN(Cc2ccoc2)CC3)ccn1 | 9.08
72 | COc1ccccc1C(C(=O)O)N1CCCN(C2CCCC2)CC1 (centres undefined) | -9.12
73 | Cc1cc2nc(C(C)C)cc(N3CCN(c4ccc(O)cc4)CC3)n2n1 | 10.8
74 | O=C(NCCc1nc(-c2cccnc2)no1)c1ccc(C2CCCO2)s1 (centres undefined) | 11.2
75 | Cc1nc(N2Cc3cnn(Cc4ccc(F)cc4)c3C2)no1 | -3.05
76 | CC(=O)N1CCN(C(=O)Nc2ccc(Cl)cc2)[C@H]2CS(=O)(=O)C[C@H]21 | 6.55
77 | Cc1cnccc1NCCNC1CCSCC1 | -9.44
78 | Cc1c(-c2c(-c3ccccc3)ncn2[C@H](CO)C(=O)O)cnn1C | 4.28
79 | CCCN1CCC(Cc2noc(-c3cc4cccnc4nc3C)n2)CC1 | -0.749
80 | COc1cccc(OCC(=O)NCc2ccc3[nH]c(=O)[nH]c3c2)c1 | 2.59
81 | CC(C)C(NC(=O)c1ccc(=O)[nH]c1)c1nnc2n1CCNCC2 (centres undefined) | -1.86
82 | Fc1ccc(Oc2ccc(CNCC3CNc4ccnn4C3)cn2)cc1 (centres undefined) | -11.6
83 | CCc1nccn1C1CCCN(C(=O)c2ccc3c(c2)nnn3C)C1 (centres undefined) | -10.6
84 | CCc1nc(C(=O)N2CCCCC2)nn1-c1ccccc1Cl | 2.1
85 | CCC(O)CN1CCN(C(=O)c2cnc3n[nH]c(C)c3c2)CC1 (centres undefined) | -5
86 | COCCN(CCOC)C(=O)Nc1cc(C(F)(F)F)c[nH]c1=O | -4.28
87 | CC(=O)N(Cc1ncc(C)o1)C1CCN(CCc2cccs2)C1 (centres undefined) | -8.85
88 | Cc1cc(C)n(CC2CCCCN2CCC(=O)Nc2cc(C)on2)n1 (centres undefined) | -1.03

Row | Compound | cytotoxicity at 10 µM [%]
89 | CC(C)c1noc(C(C)N2CCN(Cc3ccsc3)CC2)n1 (centres undefined) | -6.85
90 | CC(=O)NCC1CCN(C(=O)c2csc(-c3ccc(C)cc3C)n2)CC1 | -10.8
91 | Cc1cc(C(=O)N2CCN(C(=O)Cc3ccccn3)CC2)c(C)s1 | 6.18
92 | O=C(c1cccc(CNS(=O)(=O)c2ccccc2F)c1)N1CCCC1 | -0.0481
93 | CC(CNC(=O)Nc1cn[nH]c1)N1CCOCC1 (centres undefined) | 1.92
94 | Cc1nc(C)n(CC2CCCN(Cc3ccc(C(N)=O)cc3)C2)n1 (centres undefined) | 0.818
95 | Nc1nc(Nc2ccccc2)cc(N2CCNCC2)n1 | 1.23
96 | Cc1nnc([C@@H]2C[C@H]3CN(C(=O)c4c(C)noc4C)C[C@H]3O2)[nH]1 | 15.2
97 | CO[C@H]1CCN(Cc2c(C)noc2C)[C@@H]2CN(Cc3ccncc3)C[C@H]12 | 5.59
98 | Cc1nc(Nc2nncs2)cc(C2CNC2)n1 | 5.88
99 | c1cc(CN2CCC(c3ccc4c(c3)OCO4)CC2)ccn1 | -5.21
100 | O=C1CC[C@H]2[C@H](CCN2c2ccccn2)N1CC1CCOCC1 | -36.4
101 | O=C(c1cscn1)N1CC[C@@H]2[C@@H]1CCN2C1CCOC1 (some centres undefined) | 4.19
102 | c1cncc(CN2C[C@H]3CCC[C@@H](CNc4cnccn4)[C@H]3C2)c1 | -2.1
103 | CC(C)N1CCc2c(c(COc3cccnc3)nn2CC2CC2)C1 | 6.49
104 | CC(C)c1nn(C)c(N(C)C)c1CNC1CCN(C2CC2)CC1 | 5.6
105 | Cc1noc(C)c1CN1CCOC2(CCCN(c3nncs3)C2)C1 (centres undefined) | -2.82
106 | CS(=O)(=O)NC1CC2(CCN(CCF)CC2)Oc2ccccc21 (centres undefined) | -2.68
107 | CC(C)N(C)Cc1cncc2c1CCN(C(=O)c1cccc(C#N)c1)C2 | 4.01
108 | C=c1ncsc1=C1NC(c2cccc(CN3CCOCC3)c2)=NO1 | -11.3
109 | CC(C)=CCN1C(=O)[C@@H]2CC[C@H]1CN(c1ncccn1)C2 | 9.14
